An excerpt weighted towards active compounds, which were near 3.1% of everything screened.
KCNK3 block – human KCNK3 channel inhibition, primary screen. 340,000 tested, 0.84% active. CHO-KCNK3 thallium flux, FluxOR fluorescence; hits give low values. O14649. B-score at 10 µM;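 active means B-score under library mean minus 4 SD, starting fluorescence ratio at most library mean plus 5 SD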;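 further: more negative B-score means stronger inhibition of thallium flux through KCNK3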
KCNK9 inh – inhibitors of human KCNK9 two-pore domain potassium channel | B-score at 10 µM | Q9NPC2 | AID 488922 | 310,000 tested, 1.2% active | HEK293 KCNK9, FluxOR thallium flux fluorescence; hits give low values;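 active means ratio B-score over 3 SD below the library mean, with starting fluorescence within 5 SD of its mean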;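 further: negative B-score means less thallium flux so channel inhibition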
KCNQ1 act – human KCNQ1 channel potentiation or activation; P51787; CHO-K1 KCNQ1, thallium flux FluxOR fluorescence; hits give high values; B-score at 10 µM; 310,000 tested, 0.35% active; AID 2648;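 active means fluorescence ratio B-score, a plate-corrected score, at least three library SD, with initial intensity B-score within 5 SD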
Target sequence (P51787 whole entry, looked up): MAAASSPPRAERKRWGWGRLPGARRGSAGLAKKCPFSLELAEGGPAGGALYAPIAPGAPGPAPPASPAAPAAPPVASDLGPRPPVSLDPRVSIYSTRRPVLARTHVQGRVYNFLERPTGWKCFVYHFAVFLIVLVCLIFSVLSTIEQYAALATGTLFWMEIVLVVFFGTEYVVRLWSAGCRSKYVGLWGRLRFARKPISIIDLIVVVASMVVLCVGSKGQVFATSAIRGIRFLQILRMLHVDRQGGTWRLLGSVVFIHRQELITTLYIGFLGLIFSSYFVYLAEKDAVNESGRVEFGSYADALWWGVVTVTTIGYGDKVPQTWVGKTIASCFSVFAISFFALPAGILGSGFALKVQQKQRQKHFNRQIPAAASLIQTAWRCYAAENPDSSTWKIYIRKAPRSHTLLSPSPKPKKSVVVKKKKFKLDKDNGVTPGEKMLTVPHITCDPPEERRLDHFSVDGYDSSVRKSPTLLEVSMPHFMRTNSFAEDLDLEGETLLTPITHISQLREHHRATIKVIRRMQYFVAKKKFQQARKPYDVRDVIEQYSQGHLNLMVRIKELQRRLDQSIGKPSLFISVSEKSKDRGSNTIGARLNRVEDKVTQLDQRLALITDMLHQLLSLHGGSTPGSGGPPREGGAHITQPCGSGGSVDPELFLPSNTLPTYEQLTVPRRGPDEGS
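Schedule – 37 °C overnight plating, 90-min dark dye load, 20-min compound pretreatment · System – stable KCNQ1 CHO-K1 line · Probe or stimulus – thallium- and potassium-containing depolarizing buffer · Measured by – kinetic FluxOR fluorescence, 10 s baseline plus 110 s post-stimulus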
hERG protect – shields human hERG channel from block by proarrhythmic agents. AID 1511. activation (rescue from dofetilide block), less the hit threshold, % at 10 µM. CHO-hERG, FluxOR thallium flux, dofetilide IC70 present. 310,000 tested, 0.51% active. Q12809;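 active means activation above the mean of controls blocked by dofetilide plus 5 SD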;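 further: thallium influx through hERG after potassium depolarization seen as dye fluorescence rise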
KCNQ1 block – blocks the human KCNQ1 potassium channel; CHO-K1 KCNQ1, FluxOR thallium flux fluorescence; hits give high values; B-score at 10 µM; 310,000 tested, 1.3% active; AID 2642;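 active means compounds whose thallium flux B-score, printed positive for inhibition, exceeds three library SD while starting fluorescence stays within three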;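 further: channel opened by potassium depolarization with thallium stimulus after 20 min compound exposure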
KCNK3 confirm – confirmation of human KCNK3 two-pore domain potassium channel inhibitors. CHO-KCNK3 thallium flux, FluxOR fluorescence; 0% buffer, 100% carvedilol maximal block. AID 651638. shares compounds with KCNK3 block. 2,400 tested, 99% active. ratio percent of control, % at 10 µM;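 active means ratio percent of control, averaged over triplicates, above buffer control mean plus 5 SD, cut at about 64% in these data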;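 further: ratio is the fluorescence rise from min to max over baseline after thallium stimulus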
KCNK3 noninduced – counter-screen for KCNK3 inhibitors: effect in non-induced cells; shares compounds with KCNK3 block; non-induced KCNK3 parental cells, FluxOR thallium flux; hits give low values; thallium flux ratio (lower = more inhibition) at 10 µM; 2,400 tested, 40% active;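 active means thallium flux ratio, averaged over three wells, more than 5 SD below the buffer control mean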;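 further: host cells are CHO cells without KCNK3 induction; ratio is peak minus trough fluorescence over baseline then normalized to buffer controls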
* hit, by the source's call; i = inactive; · = no result shown.

SMILES	KCNK3 block	KCNK9 inh	KCNQ1 act	hERG protect	KCNQ1 block	KCNK3 confirm	KCNK3 noninduced
O=C(Nc1ccccc1Oc1cccnc1)C1CCCN(C/C=C/c2ccccc2)C1 (centres undefined)	i	i	i	-2.4	i	·	·
Cc1sc2ncnc(N3CCN(S(=O)(=O)c4ccc(Br)cc4)CC3)c2c1C	-12.2*	i	i	-16.1	i	115.7*	0.149*
O=C(CC(c1ccccc1)c1ccccc1O)NCc1ccccc1 (centres undefined)	-8.84*	i	i	-7.0	i	95.3*	i
CNC(=O)COc1ccc(S(=O)(=O)N2CCCC2)cc1	i	i	i	-6.2	i	·	·
O=C(Nc1ccccc1)C1=C(O)CC(c2ccoc2)CC1=Nc1ccccc1 (centres undefined)	-8.84*	i	i	-7.6	i	113.0*	0.155*
CNc1ccc(Br)cc(C(=O)/C=C/c2ccc(Cl)cc2Cl)c1=O	-9.7*	i	i	-18.0	10*	117.0*	0.116*
CCc1cccc(OCC(=O)Nc2ccccc2N2CCCC2)c1	-9.11*	i	i	-10.1	i	119.7*	0.158*
N#C/C(=C\c1ccc(O)c(Br)c1)C(=O)N1CCCCC1	i	i	i	-2.4	i	·	·
CCOc1cc(NC(=O)C2CC2)c(OCC)cc1NC(=O)c1ccccc1OCC	-8.72*	i	i	-16.2	i	102.3*	i
CCOC(=O)c1cnc2ccc(OC)cc2c1Nc1ccc2c(c1)OCCO2	-12.2*	i	i	-10.8	i	135.0*	0.156*
CCC(NS(=O)(=O)c1ccc2c(c1)NC(=O)C(C)C(=O)N2)c1cccs1 (centres undefined)	i	i	i	-1.4	i	·	·
O=C(Nn1cnc2ccccc2c1=O)c1c(F)cccc1F	i	i	i	-7.1	i	·	·
CC(=O)Nc1cccc(NC(=O)c2ccccc2OCc2ccccc2)c1	-10.1*	i	i	-8.9	i	111.0*	i
COc1ccc(CNc2oc(Cc3cccc4ccccc34)nc2C#N)cc1	-13.5*	i	i	-8.6	i	90.7*	0.152*
c1ccc(Oc2cccc(OCCCCSc3ncccn3)c2)cc1	-10.6*	i	i	-10.9	i	89.0*	0.154*
CCOC(=O)C1=CN(C(C)C)CCC1=O	i	·	·	·	·	·	·
CC(=O)Nc1ccc(NC(=O)C(C)OC(=O)c2ccc(S(=O)(=O)N3CCCCCC3)cc2)cc1 (centres undefined)	i	·	·	·	·	·	·
O=C(CCN1C(=O)C2C3CCC(C3)C2C1=O)OCC(=O)c1ccc(Cl)cc1 (centres undefined)	i	i	i	-7.2	i	·	·
CCOc1ccccc1C(=O)NCCC(=O)O	i	i	i	-7.1	i	·	·
CCC(C(=O)NCCc1c[nH]c2ccc(C)cc12)c1ccccc1 (centres undefined)	-8.81*	-7.75*	i	-2.5	i	110.0*	i
Oc1ccc2ccccc2c1/C=N/c1nc2c(s1)CCCC2	i	i	i	-6.8	i	·	·
COc1ccc(C2N(C(=O)N(C)C)CCN2S(=O)(=O)c2ccc(OC)cc2)cc1 (centres undefined)	i	i	i	-11.8	i	·	·
Cc1c(NC(=O)C(C)OC(=O)c2ncc(Cl)c(Cl)c2Cl)c(=O)n(-c2ccccc2)n1C (centres undefined)	i	i	i	-19.6	i	·	·
CCOC(=O)c1cc2cc([N+](=O)[O-])ccc2oc1=O	i	i	i	-12.9	i	·	·
Cc1cccc(NC(=O)CSCC(=O)Nc2ccccc2N2CCCC2)c1	-9.6*	i	i	-13.7	i	87.3*	i
SMILES	KCNK3 block	KCNK9 inh	KCNQ1 act	hERG protect	KCNQ1 block	KCNK3 confirm	KCNK3 noninduced
CN(C)CCn1c(SCc2ccccc2C#N)nc2c(sc3ccccc32)c1=O	-10.1*	i	i	-19.4	i	106.7*	0.157*
O=C(COC(=O)c1cccc(OC(F)F)c1)Nc1cccc(S(=O)(=O)N2CCCC2)c1	i	·	·	·	·	·	·
CC(C)n1c(SCC(=O)N2c3ccccc3Sc3ccccc32)nc2c1c(=O)n(C)c(=O)n2C	-10.8*	i	i	-8.0	i	97.7*	i
N=c1n(Cc2ccc(Cl)cc2)c2ccccc2n1CC(O)COc1ccccc1 (centres undefined)	-11.9*	i	i	-23.6	i	123.0*	i
Cc1ccc(C)c(NS(=O)(=O)c2cc(C(=O)NCCSC3CCCCC3)ccc2C)c1	-9.96*	-7.94*	i	-5.3	i	110.3*	i
COc1cccc(/C=C2\SC(=O)N(CCC(=O)N3CCCCC3CCO)C2=O)c1 (centres undefined)	-11.1*	i	i	-12.3	i	77.7*	i
CCOc1nc(Nc2ccc(F)cc2)nc(N2CCN(c3ccc(OC)cc3)CC2)n1	i	i	i	-8.8	i	·	·
CN(C)CCCN=Cc1c(O)n(Cc2ccccc2)c(=O)c2ccccc12	-11.5*	-7.2*	i	-11.1	i	97.7*	i
CC(=O)c1cccc(NC(=O)C(C)OC(=O)C2=NNC(=O)CC2)c1 (centres undefined)	i	·	·	·	·	·	·
O=C(CCc1c[nH]c2ccccc12)OCc1cccc([N+](=O)[O-])c1	-9.37*	i	i	-10.5	i	83.3*	i
CN(C)S(=O)(=O)c1ccc(C(=O)NN2C(=O)NC3(CCCCC3)C2=O)cc1	i	·	·	·	·	·	·
C=CCn1c(NCc2cc(C)ccc2O)nc2ccccc21	i	i	i	-6.9	i	·	·
CCCCn1c(N)c(N(CC(C)C)C(=O)CCCc2cccs2)c(=O)[nH]c1=O	i	i	i	-10.4	i	·	·
Cc1cc2c(Nc3ccc(C(=O)O)cc3)ncnc2s1	-10.3*	i	i	-3.9	i	62.0*	i
CCN(CC)S(=O)(=O)c1ccc(-c2cc(C(=O)OC)sc2C(F)(F)F)cc1	-9.7*	i	i	-8.3	i	109.0*	i
O=C(NCCc1ccccc1)c1ccc2c(=O)[nH]c3c(C(=O)NCC4CCCO4)sc(=S)n3c2c1 (centres undefined)	-11.9*	i	i	-38.6	8*	118.3*	i
Cc1ccc2c(c1)N(C(=O)CCC(=O)NCc1ccccc1)CC(C)O2 (centres undefined)	i	i	i	-4.1	i	·	·
CN1CCC(OC(=O)C23CCC(C)(C(=O)O2)C3(C)C)CC1 (centres undefined)	i	i	i	0.3	i	·	·
CCc1cccc(C)c1NC(=O)CCCN1C(=O)CN(C)C1=O	i	·	·	·	·	·	·

Screening data from PubChem.
